Exocytosis inh – blocks lytic granule exocytosis; inhibition, % at 10 µM; 360,000 compounds, 0.66% hits; TALL-104 LAMP-1 surface exposure, flow cytometry; cells stimulated with thapsigargin and PMA; AID 651702;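 active = inhibition above about 55%, limit read from the data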
HKDC1 inhibitor – blocks human hexokinase HKDC1 activity. 340,000 compounds, 0.16% hits. recombinant HKDC1, G6PDH/diaphorase resazurin coupled fluorescence. AID 493160. inhibition, % at 20 µM;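 active = inhibition above about 35% when tested at 20 µM, limit read from the data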;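 note: plate controls were DMSO wells with enzyme for no effect and DMSO wells lacking enzyme for full effect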
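Material – in-house recombinant HK5 (HKDC1) enzyme · Quantity – HKDC1 at 5 µg/mL · Buffer or medium – pH 8.0 Tris buffer with 10 mM MgCl2 · Reagent – glucose with 1 mM ATP · Dosing – single 20 µM dose · Times – reaction time 90 min, room temperature, protected from light · Technique – resorufin fluorescence at 613 nm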
ABHD5-PLIN5 inh – ABHD5-PLIN5 protein interaction inhibition; Split G. princeps luciferase complementation, luminescence, 4 h; inhibition, % at 4 µM; 360,000 compounds, 0.78% hits; AID 602281;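 active = inhibition above the mean inhibition across every tested compound plus 3 SD, cut at about 22% in these data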;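 note: 0% = DMSO only wells and the 100% control is not disclosed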
PfG6PD inh – PfG6PD (Plasmodium falciparum) enzyme inhibition; PfGluPho enzyme, NADPH resazurin-diaphorase fluorescence; inhibition, % at 20 µM; 350,000 compounds, 0.78% hits; AID 504690;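 active = inhibition reaching at least a set limit at 20 µM in the primary screen, cut at about 59% in these data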;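 note: 0% = DMSO wells with substrate and 100% = DMSO wells lacking glucose-6-phosphate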
ABHD5 PLIN5 conf – confirmation of human ABHD5-PLIN5 interaction inhibitors; inhibition, % at 4 µM; biochemical ABHD5-PLIN5 interaction, luminescence; 2,200 compounds, 67% hits; AID 651612; shares compounds with ABHD5-PLIN5 inh; in the data active = inhibition above about 23%;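 note: 0% = DMSO vehicle wells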
HNF4 split-luc – HNF4 split-luciferase signal hit, counter-screen; inhibition, % at 4 µM; shares compounds with ABHD5-PLIN5 inh; 2,200 compounds, 77% hits; HNF4 dimerization, luminescence, biochemical; AID 651674;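 active = mean inhibition across replicate wells exceeding the computed hit threshold, cut at about 13% in these data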;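 note: light from luciferase halves that rejoin when HNF4 fusion proteins dimerize; 0% = DMSO only wells and the 100% control is not given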
Target sequence (P41235 whole entry, looked up, the tested form may be a part): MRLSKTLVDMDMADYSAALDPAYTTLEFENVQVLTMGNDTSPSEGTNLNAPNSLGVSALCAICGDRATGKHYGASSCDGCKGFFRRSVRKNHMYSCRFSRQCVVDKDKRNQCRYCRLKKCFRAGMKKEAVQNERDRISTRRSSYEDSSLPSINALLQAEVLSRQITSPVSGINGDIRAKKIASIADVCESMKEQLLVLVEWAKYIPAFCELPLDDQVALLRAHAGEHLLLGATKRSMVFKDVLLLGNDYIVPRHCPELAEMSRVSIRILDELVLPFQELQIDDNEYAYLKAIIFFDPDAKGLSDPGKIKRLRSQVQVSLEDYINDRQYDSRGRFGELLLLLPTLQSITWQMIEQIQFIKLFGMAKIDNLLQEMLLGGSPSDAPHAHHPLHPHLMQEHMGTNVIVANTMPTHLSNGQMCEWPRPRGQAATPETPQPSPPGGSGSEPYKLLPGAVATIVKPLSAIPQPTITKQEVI
The depositor's hits bear a star. Only some compounds are listed: those with a hit (about 2.2% of all), similar ones and a draw of the others.

How did Cc1ccc(-c2c[n+](CC(=O)OCc3ccccc3)c3n2CCC3)cc1 do in these assays?
Exocytosis inh: -9; HKDC1 inhibitor: -9; ABHD5-PLIN5 inh: 2; PfG6PD inh: -6

What do the screens show for `COc1ccc(CN2C[C@@H](CO)O[C@@H](n3cnc4c(NC5CCC5)ncnc43)C2)cc1`?
Exocytosis inh: -2; ABHD5-PLIN5 inh: -3

How did O=C(c1ccc(-c2cc(O)c3ncccc3c2)cc1)N1CCNCC1 do in these assays?
Exocytosis inh: -2; HKDC1 inhibitor: 2; ABHD5-PLIN5 inh: 3; PfG6PD inh: 7

How did CCC(C)Oc1ccc(/C=C/c2[nH]c(=O)[nH]c(=O)c2[N+](=O)[O-])cc1OC (stereo not given) do in these assays?
Exocytosis inh: -3; HKDC1 inhibitor: 11; ABHD5-PLIN5 inh: 35*; PfG6PD inh: 2; ABHD5 PLIN5 conf: 77*; HNF4 split-luc: 72*

Results for O=c1c2c3c(sc2nc(NCCO)n1Cc1ccco1)CCCCC3 ?
Exocytosis inh: -1; HKDC1 inhibitor: -9; ABHD5-PLIN5 inh: -4; PfG6PD inh: 17

What do the screens show for `COc1ccc(C(=O)Nc2nnc(S(=O)(=O)N3CCC(C)CC3)s2)cc1OC`?
Exocytosis inh: 1; HKDC1 inhibitor: -3; ABHD5-PLIN5 inh: 8; PfG6PD inh: -12

What do the screens show for `COc1cccc(C(=O)Oc2cc3c4c(c2)C(C)=CC(C)(C)N4C(=O)C3=O)c1`?
Exocytosis inh: 19; HKDC1 inhibitor: 24; ABHD5-PLIN5 inh: 33*; PfG6PD inh: 12; ABHD5 PLIN5 conf: 43*; HNF4 split-luc: 46*

What do the screens show for `NC(=S)Nc1ccc(Cl)c(Cl)c1`?
Exocytosis inh: 19; HKDC1 inhibitor: -1; ABHD5-PLIN5 inh: -5; PfG6PD inh: 15

How did CN1CCN(S(=O)(=O)c2ccc3[nH]c(=O)oc3c2)CC1 do in these assays?
Exocytosis inh: 0; HKDC1 inhibitor: -7; ABHD5-PLIN5 inh: 9; PfG6PD inh: -19

How did CCOC(=O)c1ccc(N=c2sc(C(=O)OC)cc(=O)n2CCCN2CCOCC2)cc1 do in these assays?
Exocytosis inh: 4; HKDC1 inhibitor: 1; ABHD5-PLIN5 inh: 42*; PfG6PD inh: 35; ABHD5 PLIN5 conf: 45*; HNF4 split-luc: 42*

Results for C#CCOc1c(/C=C\c2nc(O)c([N+](=O)[O-])c(=O)[nH]2)cc(Br)cc1OC ?
Exocytosis inh: -6; HKDC1 inhibitor: 14; ABHD5-PLIN5 inh: 46*; PfG6PD inh: -24; ABHD5 PLIN5 conf: 83*; HNF4 split-luc: 74*

How did Cc1cccc(CS(=O)(=O)c2ncc(Cl)c(C(=O)NCc3ccccc3)n2)c1 do in these assays?
Exocytosis inh: 35; HKDC1 inhibitor: -1; ABHD5-PLIN5 inh: 34*; PfG6PD inh: 30; ABHD5 PLIN5 conf: 92*; HNF4 split-luc: 106*

Results for Cc1ccc(NC(=S)N2CCN(S(C)(=O)=O)CC2)cc1Cl ?
Exocytosis inh: -2; HKDC1 inhibitor: -2; ABHD5-PLIN5 inh: -7; PfG6PD inh: 14

Results for CN(C)CCOc1ccc(-c2c(-c3ccsc3)sc3ccccc23)cc1 ?
Exocytosis inh: 1; HKDC1 inhibitor: -1; ABHD5-PLIN5 inh: 29*; PfG6PD inh: 0; ABHD5 PLIN5 conf: 12; HNF4 split-luc: -2

How did Cc1ccc(-c2nc(CS(=O)CC(=O)NCCCN3CCN(Cc4ccccc4)CC3)c(C)o2)cc1 (stereo not given) do in these assays?
Exocytosis inh: 27; HKDC1 inhibitor: -5; ABHD5-PLIN5 inh: 9; PfG6PD inh: 4

How did COc1ccc(-c2noc(CNC(=O)c3ccc4c(c3)OCO4)n2)cc1 do in these assays?
Exocytosis inh: -10; HKDC1 inhibitor: -5; ABHD5-PLIN5 inh: -3; PfG6PD inh: -1

How did COc1ccc(OC(=O)N2CCOCC2)cc1 do in these assays?
Exocytosis inh: -15; HKDC1 inhibitor: -7; ABHD5-PLIN5 inh: 1; PfG6PD inh: -11

What do the screens show for `CCOC(=O)C(C(=O)OCC)C1OC(=O)c2cc3c(cc21)C(=O)OC3C(C(=O)OCC)C(=O)OCC` (stereo not given)?
Exocytosis inh: 0; HKDC1 inhibitor: -3; ABHD5-PLIN5 inh: 32*; PfG6PD inh: -23; ABHD5 PLIN5 conf: 42*; HNF4 split-luc: 28*

What do the screens show for `CCCNC(=O)Nc1ccc2c(c1)N(C)C(=O)c1ccccc1S2`?
Exocytosis inh: 2; HKDC1 inhibitor: -5; ABHD5-PLIN5 inh: 33*; PfG6PD inh: -27; ABHD5 PLIN5 conf: 54*; HNF4 split-luc: 4
